Active and inactive are the calls of the source. The rule behind the calls is not given here.

For orientation: IC50 means the concentration that gives 50% inhibition.

The target in test [1] is T1, Endoplasmic reticulum aminopeptidase 2 (Homo sapiens, UniProt Q6P179). Kind of test: Inhibition of human recombinant ERAP2 expressed in baculovirus infected cabbage looper ovary Hi5 cells using L-arginyl-7-amido-4-methyl coumarin as substrate up to 100 uM after 5 to 10 mins by fluorescence assay. The conditions noted are these: BTI-TN-5B1-4. A digest of the protocol: (§1)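 Recombinant human enzymes made in baculovirus-infected Hi5 cells, kept in 10 mM HEPES pH 7, 100 mM NaCl, 10% glycerol. ERAP1 30 nM, ERAP2 6 nM or IRAP 6 nM with 50 μM substrate (L-AMC for ERAP1 and IRAP, R-AMC for ERAP2) and varied inhibitor. Fluorescence rise followed at ex 380/em 460; IC50 from fit of activity against inhibitor concentration.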

The target in test [2] is Leucyl-cystinyl aminopeptidase (Homo sapiens, UniProt Q9UIQ6). In words: Inhibition of human recombinant IRAP expressed in baculovirus infected cabbage looper ovary Hi5 cells using L-leucine-7-amido-4-methyl coumarin as substrate after 5 to 10 mins by fluorescence assay. More on the design: species or system Female gonad, BTI-TN-5B1-4.
Test [3] has as its target T2, Endoplasmic reticulum aminopeptidase 1 (Homo sapiens, UniProt Q9NZ08). In words: Inhibition of human recombinant ERAP1 expressed in baculovirus infected […] using L-leucine-7-amido-4-methyl coumarin as substrate up to 100 uM after 5 to 10 mins by fluorescence assay. In outline: as §1
Test [4] concerns the target T3, Endoplasmic reticulum aminopeptidase 1 (Mus musculus) (UniProt Q9EQH2).
T3 sequence (whole entry): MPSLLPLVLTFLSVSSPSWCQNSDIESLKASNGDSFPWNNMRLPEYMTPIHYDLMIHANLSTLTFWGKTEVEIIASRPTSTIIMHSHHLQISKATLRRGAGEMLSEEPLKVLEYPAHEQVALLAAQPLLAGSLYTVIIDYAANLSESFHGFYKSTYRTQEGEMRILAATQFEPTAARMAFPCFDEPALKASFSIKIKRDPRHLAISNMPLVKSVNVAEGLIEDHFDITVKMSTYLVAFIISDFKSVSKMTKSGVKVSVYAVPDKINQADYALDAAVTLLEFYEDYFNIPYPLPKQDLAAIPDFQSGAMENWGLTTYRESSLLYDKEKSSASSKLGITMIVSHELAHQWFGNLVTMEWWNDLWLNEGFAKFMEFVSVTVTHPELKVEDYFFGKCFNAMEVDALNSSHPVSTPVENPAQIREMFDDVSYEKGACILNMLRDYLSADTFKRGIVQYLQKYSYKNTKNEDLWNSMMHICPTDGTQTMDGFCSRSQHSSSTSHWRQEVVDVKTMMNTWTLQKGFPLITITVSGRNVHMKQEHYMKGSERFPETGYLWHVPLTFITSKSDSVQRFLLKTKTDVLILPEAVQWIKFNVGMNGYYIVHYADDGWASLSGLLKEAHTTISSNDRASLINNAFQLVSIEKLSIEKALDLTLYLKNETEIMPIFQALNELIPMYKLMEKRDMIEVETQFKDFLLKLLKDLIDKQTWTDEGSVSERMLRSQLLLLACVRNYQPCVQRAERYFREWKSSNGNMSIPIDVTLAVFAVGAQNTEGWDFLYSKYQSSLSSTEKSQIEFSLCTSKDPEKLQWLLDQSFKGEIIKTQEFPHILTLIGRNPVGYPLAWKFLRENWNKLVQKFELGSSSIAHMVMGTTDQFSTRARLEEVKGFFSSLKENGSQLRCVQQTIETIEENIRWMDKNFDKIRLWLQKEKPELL
Kind of test: Inhibition of ERAP1 in mouse RAW264.7 cells assessed as reduction in interferon-gamma/LPS-induced phagocytosis after 24 hrs by fluorescent latex beads internalization assay. It counts as cell-based. In outline: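 RAW264.7 cells in RPMI 1640/10% FBS, seeded 2×10^4/well for 24 h. Activated with IFN-γ (100 IU/mL) plus LPS (1 μg/mL) with or without inhibitor at various concentrations. FITC-IgG latex beads given in 1% FBS medium for 24 h at 37 °C. Uptake read as fluorescence (ex 485/em 535) after PBS washes; ED50 from curve fit.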

Test [5] concerns Insulin-regulated aminopeptidase, Lnpep (Mus musculus). Kind of test: Inhibition of IRAP in mouse BMDC assessed as blockade of cross-presentation by measuring IL-2 level incubated for 1 day followed by compound wash out and incubated for 6 hrs with yeast cells expressing surface ovalbumin measured 20 hrs post CD8+ T cell-induction by sandwich ELISA method.
A further test relates to T-cell. In words: Blockade of cross-presentation in mouse IRAP-deficient BMDC assessed as IL-2 level incubated for 1 day […] and incubated for 6 hrs with yeast cells expressing surface ovalbumin measured 20 hrs post CD8+ T cell-induction by sandwich ELISA method. The format is functional, cell-based. A digest of the protocol:
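BMDCs from wild-type or IRAP knockout mice, grown 7 days from bone-marrow progenitors in IMDM/10% FCS with GM-CSF-containing J558 supernatant. Inhibitor added day 6 and kept through all steps. Day 7: serial dilutions of surface-ovalbumin yeast for 6 h, then OT-I lymph-node CD8+ T cells (T/BMDC 1.5:1) for 20 h. Supernatant IL-2 by sandwich ELISA; glutaraldehyde-fixed BMDC background subtracted; duplicate wells.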

Test [6] concerns the target T1, Endoplasmic reticulum aminopeptidase 2. In words: Inhibition of human recombinant ERAP2 expressed in baculovirus infected cabbage looper ovary Hi5 cells using L-arginyl-7-amido-4-methyl coumarin as substrate after 5 to 10 mins by fluorescence assay. The arrangement: species or system Female gonad, BTI-TN-5B1-4.
Test [7] concerns the target T2, Endoplasmic reticulum aminopeptidase 1. Kind of test: Inhibition of human recombinant ERAP1 expressed in baculovirus infected Sf9 cells using L-leucine-7-amido-4-methyl coumarin as substrate after 5 to 10 mins by fluorescence assay.

T1 sequence (Q6P179 whole entry): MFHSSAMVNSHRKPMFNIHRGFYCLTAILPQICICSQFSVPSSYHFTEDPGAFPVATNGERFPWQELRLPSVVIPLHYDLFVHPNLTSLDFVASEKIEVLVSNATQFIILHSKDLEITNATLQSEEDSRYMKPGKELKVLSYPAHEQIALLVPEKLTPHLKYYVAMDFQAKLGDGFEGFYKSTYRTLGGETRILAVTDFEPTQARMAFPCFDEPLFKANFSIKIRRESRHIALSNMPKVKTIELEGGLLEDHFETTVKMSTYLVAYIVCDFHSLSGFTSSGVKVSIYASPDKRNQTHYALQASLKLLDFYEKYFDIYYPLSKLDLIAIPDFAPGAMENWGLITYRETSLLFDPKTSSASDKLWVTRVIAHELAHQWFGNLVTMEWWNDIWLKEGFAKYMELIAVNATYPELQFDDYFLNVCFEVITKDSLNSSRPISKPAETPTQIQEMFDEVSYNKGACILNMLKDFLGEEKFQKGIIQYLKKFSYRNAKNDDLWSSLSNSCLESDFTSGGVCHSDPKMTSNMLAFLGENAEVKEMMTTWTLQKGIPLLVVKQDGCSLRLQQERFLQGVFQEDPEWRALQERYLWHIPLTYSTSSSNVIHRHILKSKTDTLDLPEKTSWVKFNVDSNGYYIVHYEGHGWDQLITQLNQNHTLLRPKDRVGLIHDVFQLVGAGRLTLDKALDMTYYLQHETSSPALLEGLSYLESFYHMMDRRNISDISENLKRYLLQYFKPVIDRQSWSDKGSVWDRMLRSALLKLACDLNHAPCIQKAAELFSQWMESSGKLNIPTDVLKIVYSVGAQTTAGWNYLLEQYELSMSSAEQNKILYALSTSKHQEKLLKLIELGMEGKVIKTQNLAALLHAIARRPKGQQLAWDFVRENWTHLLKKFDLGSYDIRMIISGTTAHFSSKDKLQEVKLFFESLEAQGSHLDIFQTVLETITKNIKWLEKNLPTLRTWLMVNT
T2 sequence (Q9NZ08 whole entry): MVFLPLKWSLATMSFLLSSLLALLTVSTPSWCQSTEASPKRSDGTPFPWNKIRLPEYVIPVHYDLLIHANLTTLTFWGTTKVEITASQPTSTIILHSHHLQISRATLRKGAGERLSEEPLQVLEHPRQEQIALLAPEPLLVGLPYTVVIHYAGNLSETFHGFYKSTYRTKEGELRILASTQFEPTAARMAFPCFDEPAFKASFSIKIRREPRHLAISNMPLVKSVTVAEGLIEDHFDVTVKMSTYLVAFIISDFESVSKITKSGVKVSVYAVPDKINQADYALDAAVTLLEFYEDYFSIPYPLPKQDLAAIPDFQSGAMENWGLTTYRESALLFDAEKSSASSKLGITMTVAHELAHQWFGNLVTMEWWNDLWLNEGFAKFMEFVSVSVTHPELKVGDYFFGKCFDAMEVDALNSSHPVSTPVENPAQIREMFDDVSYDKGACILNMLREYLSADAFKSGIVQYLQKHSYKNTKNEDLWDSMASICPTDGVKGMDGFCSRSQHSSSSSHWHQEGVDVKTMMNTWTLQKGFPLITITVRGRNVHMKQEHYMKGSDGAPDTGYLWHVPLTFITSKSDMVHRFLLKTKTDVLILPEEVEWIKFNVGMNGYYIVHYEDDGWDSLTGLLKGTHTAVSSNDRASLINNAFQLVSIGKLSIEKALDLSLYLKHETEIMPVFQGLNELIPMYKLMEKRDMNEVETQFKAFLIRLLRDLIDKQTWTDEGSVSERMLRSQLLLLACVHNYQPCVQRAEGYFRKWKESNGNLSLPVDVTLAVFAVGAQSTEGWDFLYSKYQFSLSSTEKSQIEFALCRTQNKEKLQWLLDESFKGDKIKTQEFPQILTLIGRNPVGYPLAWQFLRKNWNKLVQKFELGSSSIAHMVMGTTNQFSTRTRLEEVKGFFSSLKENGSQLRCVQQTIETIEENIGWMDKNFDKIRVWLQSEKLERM
Chain of Leucyl-cystinyl aminopeptidase (Q9UIQ6 whole entry): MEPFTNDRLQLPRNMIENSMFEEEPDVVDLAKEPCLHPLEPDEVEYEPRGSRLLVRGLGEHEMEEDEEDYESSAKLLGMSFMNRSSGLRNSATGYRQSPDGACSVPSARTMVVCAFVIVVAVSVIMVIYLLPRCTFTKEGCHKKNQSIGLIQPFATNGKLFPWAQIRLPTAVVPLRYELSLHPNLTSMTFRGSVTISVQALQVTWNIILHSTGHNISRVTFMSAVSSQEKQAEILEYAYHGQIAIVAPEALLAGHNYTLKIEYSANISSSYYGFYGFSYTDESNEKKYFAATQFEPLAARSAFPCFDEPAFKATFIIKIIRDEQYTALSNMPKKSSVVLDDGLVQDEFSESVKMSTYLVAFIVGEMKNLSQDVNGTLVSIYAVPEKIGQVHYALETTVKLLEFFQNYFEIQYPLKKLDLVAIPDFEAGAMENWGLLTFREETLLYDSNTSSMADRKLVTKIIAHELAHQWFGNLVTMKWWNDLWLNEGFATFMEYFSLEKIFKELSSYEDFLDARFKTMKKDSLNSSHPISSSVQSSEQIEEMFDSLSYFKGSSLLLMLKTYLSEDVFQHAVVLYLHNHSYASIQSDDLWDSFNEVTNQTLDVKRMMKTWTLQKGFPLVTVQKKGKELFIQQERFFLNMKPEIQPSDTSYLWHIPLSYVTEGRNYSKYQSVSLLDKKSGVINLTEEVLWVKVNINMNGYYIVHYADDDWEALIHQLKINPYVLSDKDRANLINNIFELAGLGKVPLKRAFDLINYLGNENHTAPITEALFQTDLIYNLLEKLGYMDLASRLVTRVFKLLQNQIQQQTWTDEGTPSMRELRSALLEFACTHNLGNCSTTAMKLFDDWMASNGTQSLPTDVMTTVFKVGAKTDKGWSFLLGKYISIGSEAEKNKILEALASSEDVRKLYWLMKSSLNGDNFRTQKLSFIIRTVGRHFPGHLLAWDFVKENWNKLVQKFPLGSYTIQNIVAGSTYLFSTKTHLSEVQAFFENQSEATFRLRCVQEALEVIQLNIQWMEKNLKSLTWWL

Take `NCCC[C@H](NC(=O)c1ccc(N)c(NC(=O)[C@@H](N)CCc2ccccc2)c1)C(=O)O`: the inhibition entry in test [1] and in test [3] was “inactive” throughout. For the same molecule, the half-inhibitory concentration (IC50) in test [2] is greater than 100 µM.
Consider `COC(=O)[C@H](CCCCN)NC(=O)c1ccc(NC(=O)[C@@H](N)CC(C)C)c(N)c1`, for which the inhibition entry in test [1] and in test [3] was “inactive” in each case. In addition, in test [2], the IC50 was greater than 100 µM.
For `CCCC[C@H](N)C(=O)Nc1cc(C(=O)N[C@@H](CCCCN)C(=O)OC)ccc1N`, in test [2], the IC50 is greater than 100 µM.
For the molecule `COC(=O)[C@H](CCCCN)NC(=O)c1ccc(N)c(NC(=O)[C@@H](N)CCc2ccccc2)c1`, in test [4], the ED50 is 0.97 µM and the inhibition result is “Dose-dependent effect”.
With `CCCC[C@H](N)C(=O)Nc1cc(C(=O)N[C@@H](Cc2c[nH]c3ccccc23)C(=O)OCc2ccccc2)ccc1N`, the ED50 was found to be 0.0065 µM in test [5] and 0.56 µM in test [4]. In addition, the inhibition result in test [5] and in test [4] was “Dose-dependent effect” throughout. In the test on T-cell, the outcome was inactive.
Take `COC(=O)[C@H](Cc1ccc(O)cc1)NC(=O)c1ccc(N)c(NC(=O)[C@@H](N)CCCNC(=N)N)c1`: in test [4], the ED50 was found to be 3 µM and the inhibition entry was “Dose-dependent effect”.
Turning to `CCCC[C@H](N)C(=O)Nc1cc(C(=O)N[C@H](C(=O)OCc2ccccc2)C(C)C)ccc1N`, the IC50 in test [6] and in test [7] was greater than 100 µM each time. Besides, the ED50 entry in test [4] was “inactive”.
For the molecule `CCCC[C@H](N)C(=O)Nc1cc(C(=O)N[C@H](C(=O)O)C(C)C)ccc1N`, in test [2], the IC50 is greater than 100 µM. In addition, the inhibition entry in test [3] was “inactive”.
In the case of `CCCC[C@H](N)C(=O)Nc1ccc(C(=O)N[C@H](C(=O)O)C(C)C)cc1N`, the IC50 in test [2] was 3.9 µM. Further, in test [3], the inhibition result was “inactive”.

Source of the values: ChEMBL document CHEMBL3414429, “3,4-diaminobenzoic acid derivatives as inhibitors of the oxytocinase subfamily of M1 aminopeptidases with immune-regulating properties” (J Med Chem, 2015).
